# L major viab: Leishmania major promastigote growth inhibition | Leishmania major promastigotes, resazurin fluorescence viability | inhibition, % at 10 µM | 200,000 compounds, 9% hits | AID 1063; in the data active = inhibition above about 50%;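 also: promastigotes grown with compound for 44 hours at 28 °C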
# HSF-1 act: increases HSF-1 driven luciferase reporter signal | AID 504408 | activation, % at 9 µM | 300,000 compounds, 1.7% hits | NIH3T3-HGL HSF-1 luciferase reporter, MG132, 8 h; 100% = twice DMSO control signal;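 active = mean replicate activation of at least 50% with a set share of replicates each reaching 50%; inconclusive = only one of those two conditions met; inactive = mean below 50% and too few replicates reaching it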;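 also: 0% = median of the neutral control wells and 100% = twice that signal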
# HSF1 inh: HSF1 inhibition. activity change, negative = inhibition, % at 7.5 µM (by protocol). NIH3T3-HGL HSE-luciferase, MG132-induced, luminescence 8 h; active compounds read low. AID 2098. 300,000 compounds, 0.77% hits;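 active = more than half of replicate wells show activity change below -50%, luminescence cut by over half; inconclusive = some wells, but at most half, below -50%; inactive = no replicate well below -50%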;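 also: luciferase reports HSF-1 transcriptional activity via heat shock element; 0% = median of DMSO wells and -100% = zero luminescence signal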
# Hsp70 activator: switches on Hsp70 transcription; HeLa Hsp70 promoter luciferase reporter, luminescence; scaled: vehicle 0, proteasome-inhibitor control 100%; activation, % at 10 µM; 200,000 compounds, 0.04% hits; AID 1203;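 active = activation above the mean across all tested compounds plus 3 SD, cutoff set per campaign, cut at about 5.5% in these data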;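 also: 100% = MG132 at 30 µM as the positive control and 0% = DMSO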
# T cruzi inh: blocks replication of Trypanosoma cruzi | T. cruzi beta-gal in NIH3T3, luminescence, 90 h | inhibition, % (concentration not given with the values) | 300,000 compounds, 1.4% hits | AID 1885;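 active = mean inhibition across valid replicates above about 55%, limit read from the data; inconclusive = mean below that limit but half or more replicates reach it; inactive = mean below it, under half of replicates reach it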;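 also: signal also drops with host cell toxicity which is not excluded here; 0% = plate median of DMSO wells and 100% = zero luminescence signal; higher percent means less beta-gal luminescence so fewer parasites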
#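 Test system: β-gal T. cruzi (Tulahuen C4) inside NIH/3T3 cells / Quantity: 5,000 cells/well / Measured by: luminescence from GalScreen with 0.05% NP40, read after 60 min / Medium: DMEM plus 2% FBS / Measure: parasite load inhibition, % / Reagent: Tulahuen C4 trypomastigotes, 5000/well / Schedule: co-culture of at least 90 h after 3 h attachment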
# Lmaj promast 1uM: inhibitors of Leishmania major promastigote growth, repeat at 1 uM; shares compounds with L major viab; L. major promastigote growth, resazurin fluorescence, 48 h; inhibition, % at 1 µM; 1,100 compounds, 13% hits;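 active = inhibition above about 50% in both repeat tests, limit read from the data; inconclusive = one repeat under the set limit, the other over it; inactive = both repeats under the set limit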
# The depositor's hits bear a star; ? = inconclusive; . = not tested or not shown. Shown is part of a subset that was picked to be rich in hits.
SMILES,L major viab,HSF-1 act,HSF1 inh,Hsp70 activator,T cruzi inh,Lmaj promast 1uM
O=C(N/N=C\c1ccc(CN(Cc2ccc(Cl)cc2)S(=O)(=O)c2ccccc2)o1)C(=O)Nc1ccc(F)cc1,80.9*,16.5,17.5,-0.4,-8.2,42.7
C=C(C)c1cccc(C(C)(C)NC(=O)NCc2ccc(OC)c(OC)c2)c1,-3.0,5.8,13.4,0.0,-4.7,.
Cc1cccc(CN2C(=O)N/C(=C/c3ccc(C)s3)C2=O)c1,8.3,-10.0,-6.7,-0.3,16.8,.
Cc1cc(Nc2ncc(Cl)cc2Cl)n(-c2ccccc2C)n1,81.9*,9.9,-4.7,-0.1,-28.8,-10.6
O=C(CCc1nnc2ccc(N3CCC4(CC3)OCCO4)nn12)NCc1ccccc1Cl,.,5.5,-6.6,.,-10.2,.
CC(=O)C1=C(O)C(=O)N(Cc2ccccc2)C1c1ccc(Br)cc1 (stereo not given),.,4.9,0.5,.,30.5,.
Cc1cc(C(C)(C)C)oc1C(=O)N(CC(=O)NC1CCCC1)c1ccc(F)cc1,14.5,17.9,-2.3,-0.3,17.5,.
COc1c(/C=N/NC(N)=S)c(C)nn1-c1ccccc1,57.7*,9.5,0.5,-0.1,-0.1,-6.4
CC(C)(C)c1ccc(-c2ncccc2O)cc1,100.3*,.,.,-0.1,.,82.5*
CCCCNC(=O)c1onc(CSc2ccc(OC)cc2)c1C(=O)O,-10.0,-45.7,-32.9,-0.4,-21.5,.
N/C(=N\OC(=O)CCC1CCCCC1)c1ccc([N+](=O)[O-])cc1,75.7*,11.6,2.4,-0.1,-13.6,1.2
CC(=O)Nc1ccc(NC(=O)CSc2ncc(C(=O)Nc3ccccc3)c(=O)n2C)cc1,.,36.9,32.1,.,-15.4,.
CCCCn1c(N)c(NCC)c(=O)[nH]c1=O,-2.2,.,.,-0.2,.,.
COc1cccc(N2CCN(C(=O)c3cccc(NC4=NC5CS(=O)(=O)CC5S4)c3)CC2)c1 (stereo not given),.,-5.0,-2.8,.,-8.5,.
C#CCSc1nsc(SCC#C)c1C#N,94.4*,23.6,7.2,0.2,-8.8,-14.1
COc1cccc(OC)c1CNC(=O)C1CCC(=O)N(CC2CCCCC2)C1 (stereo not given),.,-12.7,-2.0,.,21.1,.
CCOc1ccc(-n2c(C)nc(O)c2N=Nc2ccccc2)cc1,-2.3,-2.9,3.3,-0.4,-24.2,.
Cc1ccc(N2CC(C)Cn3c2nc2c3c(=O)n(CC(=O)OCc3ccccc3)c(=O)n2C)cc1C (stereo not given),59.2*,-15.7,-1.5,-0.5,47.4,14.9
OCCSc1nc(-c2ccccc2)nc2c1CCC2,51.9*,-0.6,-7.6,-0.5,-0.7,-13.0
Cc1ccc(OCc2nc(C#N)c(NCc3ccc4c(c3)OCO4)o2)cc1,97.8*,22.7,7.9,0.1,3.6,-17.9
CCCCCCCNC1=CC(=O)CC(c2ccccc2)C1 (stereo not given),99.5*,1.0,2.8,-0.2,18.7,-17.7
CC1(C)CC2(CC(c3cccs3)c3cc(Cl)c(O)cc3O2)NC(=S)N1 (stereo not given),92.4*,2.4,-1.7,0.2,-12.7,-9.8
CCN(CC)C(=O)CC(c1ccc(OC)cc1)c1c(OC)cc(OC)c2ccc(=O)oc12 (stereo not given),.,2.7,1.5,.,-6.9,.
Cc1ccc(/C=N\NC(=O)CNC(=O)C23CC4CC(CC(C4)C2)C3)o1,.,-1.1,-6.7,.,5.2,.
CCN(CC)CCCOc1nc(C)nc2c1oc1ccccc12,75.5*,.,.,-0.2,.,-3.5
SMILES,L major viab,HSF-1 act,HSF1 inh,Hsp70 activator,T cruzi inh,Lmaj promast 1uM
CCCc1cc(=O)oc2c(CN3CCCC3)c(O)c(Cl)cc12,-2.8,31.7,-3.6,-0.2,2.1,.
CCCCOc1ccc(C(=O)N2CCCCCC2)cc1,1.2,3.6,1.7,0.1,3.5,.
O=C/C(=C\Nc1ccccn1)c1nc2cc(Cl)ccc2o1,71.8*,29.3,25.8,-0.2,-21.6,-1.1
Cc1ccccc1Cn1nnc(C(=O)Nc2cccc(C)c2C)c1N,95.0*,21.3,-0.8,-0.4,-14.1,-14.6
Cc1cccc(C(C(N)=O)c2ncc(C(F)(F)F)cc2Cl)c1 (stereo not given),-5.7,-43.6,-29.4,-0.1,3.1,.
Cc1ccc(N(CC(=O)Nc2ccc(Br)c(C)c2)S(=O)(=O)c2c(C)[nH]c(=O)[nH]c2=O)cc1,.,0.8,-1.7,.,-5.5,.
Cc1ccccc1Nc1cc2ccccc2c(=O)[nH]1,52.7*,23.6,11.3,-0.1,18.8,-9.5
Cn1c(=O)n(C)c2cc(NS(=O)(=O)c3cccs3)ccc21,-1.5,-11.3,-4.5,-0.4,9.0,.
Cc1ccc(N2CC(C(=O)Nc3cccnc3)CC2=O)cc1C (stereo not given),.,-13.0,-8.5,.,0.4,.

# From PubChem BioAssay
